# Experimental data published in ChEMBL document CHEMBL1221173, “Dynamic imaging of protease activity with fluorescently quenched activity-based probes” (Nat Chem Biol, 2005).
# Calls of active or inactive are those of the source. The rule behind the calls is not given here.
# Legend:
# [1] = target: Cathepsin B (Bos taurus) (UniProt P07688); assay: Inhibition of bovine cathepsin B using Z-RR-AMC substrate assessed as inhibition association constant by fluorimetric assay
# How it was run: (§1)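 Cathepsin B or L (1 nM final) with inhibitor at 10–2,000 nM plus 10 µM substrate (Z-RR-AMC for B, Km 114 µM; Z-FR-AMC for L, Km 7.1 µM), 3.5% DMSO. AMC fluorescence (Ex 370/Em 460 nm) read continuously for 30 min. k_app from inhibition curves converted to k_ass = k_app(1+[S]/K_M).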
# [2] = target: Procathepsin L (Homo sapiens) (UniProt P07711); assay: Inhibition of human cathepsin L using Z-FR-AMC substrate assessed as inhibition association constant by fluorimetric assay; how it was run: as §1
# [3] = target: Procathepsin L (Homo sapiens) (UniProt P07711); assay: Binding affinity to cathepsin L in human MCF10A cells grown on reconstituted basement membrane exposed to 1 uM compounds assessed as protein labeling after 3 days by confocal fluorescence microscopy; conditions: MCF-10A
# [4] = target: Procathepsin L (Homo sapiens) (UniProt P07711); assay: Binding affinity to human recombinant cathepsin L assessed as protein labeling at 0.1 to 10 uM after 30 mins using SDS-PAGE and Typhoon laser flatbed canning method
# How it was run: (§2)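 Recombinant enzyme (cathepsin B, bovine, 0.4 µg; cathepsin L, human, 0.7 µg) in pH 5.5 acetate buffer (50 mM acetate, 2 mM DTT, 5 mM MgCl₂). Optional 30 min pretreatment at 25 °C with general papain-family inhibitor JPM-OEt (25 µM), or DMSO. Probe at increasing concentrations for 30 min. Stopped with SDS sample buffer, SDS-PAGE, gel fluorescence scanned.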
# [5] = target: Cathepsin B (Homo sapiens) (UniProt P07858); assay: Binding affinity to cathepsin B in 8 day old human MCF10A cells grown on reconstituted basement membrane assessed as protein labeling exposed to 1 uM for 3 hrs followed by washing overnight with growth media by confocal fluorescence microscopy; format: cell-based; conditions: MCF-10A
# How it was run: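 Day 8 three-dimensional MCF-10A cultures on reconstituted basement membrane, grown without probe. Treated with 1 µM probe for 3 h in assay medium (2% horse serum, 5 ng/ml EGF), washed overnight, then cold-methanol fixed. Immunostained overnight at 4 °C with rabbit anti-human cathepsin B, then secondary antibody and DAPI. Imaged by confocal microscopy.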
# [6] = target: Cathepsin S (Homo sapiens) (UniProt P25774); assay: Binding affinity to recombinant cathepsin S assessed as protein labeling at 0.1 to 10 uM after 30 mins using SDS-PAGE and Typhoon laser flatbed canning method
# [7] = target: Cathepsin B (Bos taurus) (UniProt P07688); assay: Binding affinity to bovine recombinant cathepsin B assessed as protein labeling at 0.1 to 10 uM after 30 mins using SDS-PAGE and Typhoon laser flatbed canning method; how it was run: as §2
# [8] = target: Cathepsin B (Mus musculus) (UniProt P10605); assay: Binding affinity to cathepsin B in mouse NIH/3T3 cells assessed as protein labeling at 1 uM after 30 mins using SDS-PAGE and Typhoon laser flatbed canning method; format: cell-based; conditions: NIH3T3
# How it was run: (§3)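 NIH-3T3 monolayers seeded one day before. Pretreated 1 h with JPM-OEt (50 µM) or 0.1% DMSO, then probe added to medium at pH 7.4 (final DMSO 0.2%) for the indicated times. Cells PBS-washed and lysed in SDS sample buffer, then boiled. Equal protein run on 12% SDS-PAGE, gel scanned at Ex/Em 532/580 nm.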
# [9] = Binding affinity to recombinant cathepsin X assessed as protein labeling at 0.1 to 10 uM after 30 mins using SDS-PAGE and Typhoon laser flatbed canning method
# [10] = Cytotoxicity against mouse NIH/3T3 cells; format: cell-based; conditions: nih3t3
# [11] = target: T1, Procathepsin L (Mus musculus) (UniProt P06797); assay: Binding affinity to cathepsin L in mouse NIH/3T3 cells assessed as protein labeling at 1 uM after 30 mins using SDS-PAGE and Typhoon laser flatbed canning method; format: cell-based; conditions: NIH3T3; how it was run: as §3
# T1 sequence (whole entry): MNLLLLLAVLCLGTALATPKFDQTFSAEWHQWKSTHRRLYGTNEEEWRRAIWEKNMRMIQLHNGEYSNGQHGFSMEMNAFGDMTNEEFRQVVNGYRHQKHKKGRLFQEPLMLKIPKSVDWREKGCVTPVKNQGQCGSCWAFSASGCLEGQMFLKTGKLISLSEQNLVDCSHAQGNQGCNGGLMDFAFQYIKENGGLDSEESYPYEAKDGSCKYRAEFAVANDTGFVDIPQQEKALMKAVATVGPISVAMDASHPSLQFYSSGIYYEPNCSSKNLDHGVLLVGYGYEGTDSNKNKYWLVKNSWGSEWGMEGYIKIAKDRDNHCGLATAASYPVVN
# [12] = target: Cathepsin B (Homo sapiens) (UniProt P07858); assay: Binding affinity to cathepsin B in human MCF10A cells grown on reconstituted basement membrane exposed to 1 uM compounds assessed as protein labeling after 3 days by confocal fluorescence microscopy; conditions: MCF-10A
# [13] = target: Cathepsin B (Mus musculus) (UniProt P10605); assay: Binding affinity to cathepsin B in mouse NIH/3T3 cells monolayers assessed as protein labeling at 1 uM after 4 to 5 hrs by fluorescence microscopy; format: cell-based; conditions: NIH3T3
# How it was run: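 Live NIH-3T3 cells on glass coverslips, pretreated 1 h with JPM-OEt (50 µM) or 0.1% DMSO. Probe (1 µM) added to growth medium, pH 7.4, for 4–5 h. Moved to phenol red-free medium with LysoTracker (50 nM final) for lysosome co-localization, then imaged by inverted fluorescence microscopy. Some cells first washed 3 h in medium with JPM-OEt or DMSO.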
# Procathepsin L (Homo sapiens), sequence (P07711 114-333 limits assumed): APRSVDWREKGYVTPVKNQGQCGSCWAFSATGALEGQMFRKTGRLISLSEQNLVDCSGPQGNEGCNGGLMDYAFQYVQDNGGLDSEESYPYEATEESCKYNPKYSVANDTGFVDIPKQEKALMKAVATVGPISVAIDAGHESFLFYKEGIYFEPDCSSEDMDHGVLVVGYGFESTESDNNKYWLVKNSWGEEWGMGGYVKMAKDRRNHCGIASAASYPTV
# Cathepsin B (Mus musculus), sequence (P10605 80-333 limits assumed): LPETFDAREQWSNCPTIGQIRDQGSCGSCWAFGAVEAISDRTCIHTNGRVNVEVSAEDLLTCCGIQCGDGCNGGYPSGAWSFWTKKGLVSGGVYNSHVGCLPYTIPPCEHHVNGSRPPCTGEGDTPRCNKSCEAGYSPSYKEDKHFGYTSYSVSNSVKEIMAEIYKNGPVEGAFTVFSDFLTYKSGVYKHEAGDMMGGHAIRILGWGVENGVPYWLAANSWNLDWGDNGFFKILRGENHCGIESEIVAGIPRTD
# Cathepsin S (Homo sapiens), sequence (P25774 115-331 limits assumed): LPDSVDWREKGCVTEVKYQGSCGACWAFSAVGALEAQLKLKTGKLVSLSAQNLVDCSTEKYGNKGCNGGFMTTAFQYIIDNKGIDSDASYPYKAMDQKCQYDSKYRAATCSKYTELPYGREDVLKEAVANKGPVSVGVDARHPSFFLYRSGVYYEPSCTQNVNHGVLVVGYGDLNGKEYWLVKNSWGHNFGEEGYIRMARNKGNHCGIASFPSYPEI
INH [1] [M⁻¹ s⁻¹],INH [2] [M⁻¹ s⁻¹],Activity [3],Activity [4],Activity [5],Activity [6],Activity [7],Activity [8],Activity [9],Activity [11],Activity [12],Activity [13],Compound,Activity [10]
38500,296000,,,,,,,,,,,COc1ccc(-c2ccc3n2[B-](F)(F)[N+]2=C(C)C(CCC(=O)NCCCCCC(=O)NCCCC[C@@H](NC(=O)[C@H](N)Cc4ccccc4)C(=O)COC(=O)c4c(C)cccc4C)=C(C)C2=C3)cc1,
1260,2580,Active,Active,Active,Active,Active,Active,Active,Active,Active,Active,COc1ccc(-c2ccc3n2[B-](F)(F)[N+]2=C(C)C(CCC(=O)NCCCCCC(=O)NCCCC[C@@H](NC(=O)[C@@H](Cc4ccccc4)NC(=O)OCc4ccccc4)C(=O)COC(=O)c4c(C)cccc4C)=C(C)C2=C3)cc1,Non-toxic
212,1180,,,,,,,,,,,COc1ccc(-c2ccc3n2[B-](F)(F)[N+]2=C(C)C(CCC(=O)NCCCCCC(=O)NCCCC[C@@H](NC(=O)[C@@H](Cc4ccccc4)NC(=O)OC(C)(C)C)C(=O)COC(=O)c4c(C)cccc4C)=C(C)C2=C3)cc1,
275,7000,Active,Active,,Active,Active,inactive,Active,Active,Active,Active,COc1ccc(-c2ccc3n2[B-](F)(F)[N+]2=C(C)C(CCC(=O)NCCCCCC(=O)NCCCC[C@@H](NC(=O)[C@@H](Cc4ccccc4)NC(=O)OCc4ccccc4)C(=O)COC(=O)CNC(=O)C4CCN(S(=O)(=O)c5ccccc5-c5c6cc/c(=[N+](/C)c7ccccc7)cc-6oc6cc(Nc7ccccc7)ccc56)CC4)=C(C)C2=C3)cc1,Non-toxic
